Measured values of several laboratories.
Adora1: Adenosine receptor A1 (Adora1, Rattus norvegicus, UniProt P25099)
CA9: Carbonic anhydrase 9 (CA9, Homo sapiens, UniProt Q16790)
MAOB: Amine oxidase [flavin-containing] B (MAOB, Homo sapiens, UniProt P27338)
KCNU1: KCNU1 (Homo sapiens, UniProt A8MYU2)
CHRM4: Muscarinic acetylcholine receptor M4 (CHRM4, Homo sapiens, UniProt P08173)
EDNRB: Endothelin receptor type B (EDNRB, Homo sapiens, UniProt P24530)

| SMILES | target | assay | test system | setting | inhibition [%] |
| --- | --- | --- | --- | --- | --- |
| Cc1ccc(-n2nc(C(C)(C)C)cc2NC(=O)Nc2ccc(OCCN3CCOCC3)c3ccccc23)cc1 | Tyrosine-protein phosphatase non-receptor type 2 (PTPN2, Homo sapiens, UniProt P17706) | enzyme activity, inhibitor |  | 10 µM | 17 |
| CCC(C)N1CCCn2c1nc1c2c(=O)n(C)c(=O)n1C (stereo not drawn) | Adora1 | ligand displacement, radioligand |  | 25 µM, cell membranes | 40 |
| CCOC(=O)C1CSc2[nH]c(=O)sc2C1c1cn(-c2ccccc2)nc1-c1ccc(Cl)cc1 (stereo not drawn) | CA9 | enzyme activity, inhibitor |  | 10 nM | 12 |
| O=C(Nc1ccc([N+](=O)[O-])cc1)c1ccc([N+](=O)[O-])cc1Cl | MAOB | enzyme activity, inhibitor |  | 1 µM, 20 min | 68 |
| O=c1c2ccccc2c(Cc2ccc(Cl)cc2)nn1C1CCCNCC1 (stereo not drawn) | KCNU1 | ion current, inhibitor, patch clamp | HEK293 | 10 µM | 34 |
| C=CN1CCCn2c1nc1c2c(=O)n(C)c(=O)n1C | Adora1 | ligand displacement, radioligand |  | 25 µM, cell membranes | 30 |
| Cn1cnc(Br)c1C1=CN(c2ncnc3[nH]cnc23)CCS1 | Dual specificity tyrosine-phosphorylation-regulated kinase 4 (DYRK4, Homo sapiens, UniProt Q9NR20) | enzyme activity, inhibitor, radiometric |  | 2 µM | 72.2 |
| CCOC(=O)C1CSc2[nH]c(=O)sc2C1c1cn(-c2ccccc2)nc1-c1ccccc1 (stereo not drawn) | CA9 | enzyme activity, inhibitor |  | 10 µM | 75.5 |
| Oc1cccc(Nc2nc(-c3ccc(F)cc3F)cs2)c1 | CHRM4 | cell-free assay |  | 10 µM | -2.9 |
| Cc1cc([N+](=O)[O-])ccc1NC(=O)c1cc(Cl)ccc1O | MAOB | enzyme activity, inhibitor |  | 1 µM, 20 min | 5 |
| CNC(=O)c1csc(Nc2cccc(C)n2)n1 | MAOB | enzyme activity, inhibitor, fluorescence |  | 30 µM | 53 |
| N#CC1CSc2[nH]c(=O)sc2C1c1cn(-c2ccccc2)nc1-c1ccc(Br)cc1 (stereo not drawn) | CA9 | enzyme activity, inhibitor |  | 10 nM | 28.9 |
| CCN(Cc1ccccc1C(F)(F)F)C(=O)C1CCN(S(=O)(=O)c2ccc3[nH]ncc3c2)CC1 | EDNRB | ligand displacement, radioligand |  | 10 µM | 8 |
| CN1CCCn2c1nc1c2c(=O)n(C)c(=O)n1C | Adora1 | ligand displacement, radioligand |  | 25 µM, cell membranes | 28 |
| O=C(c1ccc(Cl)cc1)N(Cc1ccccc1)C1CCCCC1 | Beta-1 adrenergic receptor (ADRB1, Homo sapiens, UniProt P08588) | cell-free assay |  | 10 µM | -27.9 |
| Cc1ccc(-c2nn(-c3ccccc3)cc2C2c3sc(=O)[nH]c3SC3C(=O)N(c4ccccc4)C(=O)C32)cc1 (stereo not drawn) | CA9 | enzyme activity, inhibitor |  | 10 µM | 77.9 |
| CCN(CC)c1ccc(C2Nc3ccc(C(=O)c4ccccc4)cc3NC3=C2C(=O)CC(C)(C)C3)cc1 (stereo not drawn) | CHRM4 | ligand displacement, radioligand |  | 10 µM | -1 |

| SMILES | target | assay | test system | setting | inhibition [%] |
| --- | --- | --- | --- | --- | --- |
| COc1cc(N)ccc1NC(=O)c1ccccc1 | MAOB | enzyme activity, inhibitor |  | 1 µM, 20 min | 1 |
| O=C(c1ccc(F)cc1)N(Cc1ccccc1)C1CCCCC1 | EDNRB | cell-free assay |  | 10 µM | 3 |
| CCOC(=O)C1CSc2[nH]c(=O)sc2C1c1cn(-c2ccccc2)nc1-c1ccc(OC)cc1 (stereo not drawn) | CA9 | enzyme activity, inhibitor |  | 0.1 µM | 53.6 |
| O=C(Nc1ccc(Br)cc1)c1ccccn1 | MAOB | enzyme activity, inhibitor |  | 1 µM, 20 min | 85 |
| CCOC(=O)C1CSc2[nH]c(=O)sc2C1c1cn(-c2ccccc2)nc1-c1ccc(C)cc1 (stereo not drawn) | CA9 | enzyme activity, inhibitor |  | 0.1 µM | 35.5 |
| COc1cc([N+](=O)[O-])ccc1NC(=O)c1ccccc1 | MAOB | enzyme activity, inhibitor |  | 1 µM, 20 min | 14 |
| COc1cc(NC(C)=O)c(Cl)cc1C(=O)Nc1nccs1 | Histamine H1 receptor (HRH1, Homo sapiens, UniProt P35367) | cell-free assay |  | 10 µM | -2 |
| N#Cc1cc(Cn2c(N3CCCC3)nc3ccccc32)ccc1F | CHRM4 | ligand displacement |  | 10 µM | -6.19 |
| CCOC(=O)C1CSc2[nH]c(=O)sc2C1c1cn(-c2ccccc2)nc1-c1ccc(Br)cc1 (stereo not drawn) | CA9 | enzyme activity, inhibitor |  | 100 µM | 91.6 |
| CCN(CC)CCNC(=O)C1CCN(c2ccc3nnc(-c4cccc(C)c4)n3n2)CC1 | KCNU1 | ion current, inhibitor, patch clamp | HEK293 | 10 µM | 62 |
| N#Cc1ccc(NC(=O)c2ccc3c(c2)OCO3)cc1 | MAOB | enzyme activity, inhibitor |  | 1 µM, 20 min | 87 |
| O=C1NC(=S)C(=Cc2cn(-c3ccccc3)nc2-c2ccc(Br)cc2)S1 | CA9 | enzyme activity, inhibitor |  | 1 µM | 66.2 |
| CCOc1ccc(C(=O)Nc2ccc([N+](=O)[O-])cc2Cl)cc1OCC | MAOB | enzyme activity, inhibitor |  | 1 µM, 20 min | 34 |
| CN(C)C1CCN(CC#Cc2nn(C3CCCC3)c3nc(NCc4ccccc4)ncc23)C1 (stereo not drawn) | Serine/threonine-protein kinase 26 (STK26, Homo sapiens, UniProt Q9P289) | enzyme activity, inhibitor, FRET |  | 10 µM | 78 |
| CCOc1ccc(C(=O)Nc2ccc(OC(F)(F)F)cc2)cc1OCC | MAOB | enzyme activity, inhibitor |  | 1 µM, 20 min | 1 |
| CC(C)N1CCCn2c1nc1c2c(=O)n(C)c(=O)n1C | Adora1 | ligand displacement, radioligand |  | 25 µM, cell membranes | 38 |
